Data from ChEMBL document CHEMBL1127415 (J Med Chem, 1994).
Values belong to the molecule of their own block, whether it stands above or below them.

Assays:
[1] = test system: Rattus norvegicus; assay: The duration of action for the % peak inhibition of angiotensin II pressor response for dose of 1.0 mg/kg intravenous administration in conscious rats.; type: functional
Outline: (§1)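 Conscious normotensive rats received antagonists as potassium salts, iv or po. Pressor responses to exogenous AII were measured repeatedly after dosing and reported as % peak inhibition (mean ± SE) and duration of action in h. Methoxamine pressor response served as a specificity check.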

[2] = molecular target: T1, Type-1 angiotensin II receptor (Oryctolagus cuniculus, UniProt P34976); assay: In vitro binding affinity for angiotensin II AT1 receptor in rabbit aorta; type: tissue-based
T1 sequence (P34976 whole entry): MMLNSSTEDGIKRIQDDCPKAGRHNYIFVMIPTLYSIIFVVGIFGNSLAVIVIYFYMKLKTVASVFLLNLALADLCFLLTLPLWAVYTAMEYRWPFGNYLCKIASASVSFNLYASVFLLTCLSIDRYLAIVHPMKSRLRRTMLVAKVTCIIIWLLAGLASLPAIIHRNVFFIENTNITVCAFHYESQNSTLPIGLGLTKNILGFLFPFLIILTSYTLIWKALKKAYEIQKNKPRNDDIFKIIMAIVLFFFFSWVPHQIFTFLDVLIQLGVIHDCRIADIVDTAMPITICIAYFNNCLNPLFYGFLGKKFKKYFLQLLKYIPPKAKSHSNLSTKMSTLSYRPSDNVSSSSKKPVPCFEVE
Outline: (§2)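 Radioligand binding IC50 values. AT1 was measured on rabbit aortic receptor preparations and AT2 on rat midbrain receptor preparations.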

[3] = test system: Rattus norvegicus; assay: The compound was evaluated for the % peak inhibition of angiotensin II pressor response for dose of 1.0 mg/kg intravenous administration in conscious rats.; type: functional; outline: as §1
[4] = molecular target: T2, Type-2 angiotensin II receptor (Rattus norvegicus, UniProt P35351); assay: In vitro binding affinity for angiotensin II AT2 receptor in rat midbrain; outline: as §2
T2 sequence (P35351 whole entry): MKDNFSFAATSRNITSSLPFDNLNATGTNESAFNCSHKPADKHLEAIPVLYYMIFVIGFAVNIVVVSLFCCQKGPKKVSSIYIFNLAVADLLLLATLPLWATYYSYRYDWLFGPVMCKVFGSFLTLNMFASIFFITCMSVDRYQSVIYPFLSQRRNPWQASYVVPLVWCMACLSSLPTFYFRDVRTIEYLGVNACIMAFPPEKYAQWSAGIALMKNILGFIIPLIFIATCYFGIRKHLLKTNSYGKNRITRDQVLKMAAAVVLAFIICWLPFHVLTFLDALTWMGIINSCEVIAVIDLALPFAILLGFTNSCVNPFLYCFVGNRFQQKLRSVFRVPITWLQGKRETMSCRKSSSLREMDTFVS

[5] = test system: Rattus norvegicus; assay: The compound was evaluated for the % peak inhibition of angiotensin II pressor response for dose of 0.3 mg/kg peroral administration in conscious rats.; type: functional; details: route oral; outline: as §1
[6] = test system: Rattus norvegicus; assay: The duration of action for the % peak inhibition of angiotensin II pressor response for dose of 0.3 mg/kg peroral administration in conscious rats.; type: functional; details: route oral; outline: as §1
[7] = test system: Rattus norvegicus; assay: The duration of action for the % peak inhibition of angiotensin II pressor response for dose of 0.1 mg/kg intravenous administration in conscious rats.; type: functional; outline: as §1
[8] = test system: Rattus norvegicus; assay: The compound was evaluated for the % peak inhibition of angiotensin II pressor response for dose of 0.1 mg/kg intravenous administration in conscious rats.; type: functional; outline: as §1
[9] = molecular target: T3, Angiotensin II receptor (Rattus norvegicus) (UniProt P29089+P25095+P35351)
[10] = test system: Macaca mulatta; assay: The compound was evaluated for the ED50 for inhibition of A II pressor response in rhesus monkeys for intravenous administration
[11] = test system: Macaca mulatta; assay: The duration of action for the % peak inhibition of A II pressor response for dose of 0.1 mg/kg peroral administration in rhesus monkeys.; details: route oral
[12] = test system: Macaca mulatta; assay: The compound was evaluated for the ED50 for inhibition of A II pressor response in rhesus monkeys for peroral administration.
[13] = test system: Rattus norvegicus; assay: The duration of action for the % peak inhibition of angiotensin II pressor response for dose of 0.03 mg/kg intravenous administration in conscious rats.
[14] = Ratio of the of A II pressor responses in rhesus monkey, p.o./i.v.; type: functional
Outline: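 Sodium/volume-depleted rhesus monkeys dosed iv or orally; inhibition of the AII pressor response tracked over time. Ratio is oral ED50 divided by iv ED50.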

[15] = Ratio of the of A II pressor responses in dog, p.o./i.v.; type: functional
Outline: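 Conscious normotensive mongrel dogs with an arterial catheter for continuous mean arterial pressure and vein catheters for dosing. Patency checked with norepinephrine 1.6 μg/kg iv. AII 0.1 μg/kg iv boluses given at –45, –30 and –15 min. Antagonist given iv or by oral gavage at 0 min, then AII rechallenged repeatedly to 6 h (24 h if needed). Ratio is oral ED50 divided by iv ED50.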

[16] = test system: Rattus norvegicus; assay: The compound was evaluated for the % peak inhibition of angiotensin II pressor response for dose of 1.0 mg/kg peroral administration in conscious rats.; type: functional; details: route oral; outline: as §1
[17] = test system: Rattus norvegicus; assay: The compound was evaluated for the ED50 for inhibition of A II pressor response in rats for intravenous administration
[18] = test system: Rattus norvegicus; assay: The duration of action for the % peak inhibition of angiotensin II pressor response for dose of 1.0 mg/kg peroral administration in conscious rats.; type: functional; details: route oral; outline: as §1
[19] = Ratio of the of A II pressor responses in rat, p.o./i.v.; type: functional
Outline: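 Conscious normotensive rats; potassium salt given iv or orally; inhibition of the pressor response to exogenous iv AII followed over time. Ratio is oral ED50 divided by iv ED50.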

[20] = test system: Canis familiaris; assay: The compound was evaluated for the ED50 for inhibition of A II pressor response in dogs for intravenous administration
[21] = molecular target: T3, Angiotensin II receptor (Rattus norvegicus); remark: listed apart in the source
[22] = test system: Canis familiaris; assay: The compound was evaluated for the ED50 for inhibition of A II pressor response in dogs for peroral administration.
[23] = molecular target: T3, Angiotensin II receptor (Rattus norvegicus); remark: listed apart in the source
[24] = test system: Rattus norvegicus; assay: The compound was evaluated for the % peak inhibition of angiotensin II pressor response for dose of 0.1 mg/kg peroral administration in conscious rats.; type: functional; details: route oral; outline: as §1
[25] = test system: Rattus norvegicus; assay: The compound was evaluated for the ED50 for inhibition of A II pressor response in rat for intravenous administration
[26] = test system: Rattus norvegicus; assay: The compound was evaluated for the ED50 for inhibition of A II pressor response in rat for peroral administration.
[27] = test system: Rattus norvegicus; assay: The compound was evaluated for the % peak inhibition of angiotensin II pressor response for dose of 0.1 mg/kg perol administration in conscious rats.; type: functional; outline: as §1
[28] = test system: Rattus norvegicus; assay: The duration of action for the % peak inhibition of angiotensin II pressor response for dose of 0.1 mg/kg perol administration in conscious rats.; type: functional; outline: as §1

T3 sequence (P25095 whole entry, looked up, one chain of several): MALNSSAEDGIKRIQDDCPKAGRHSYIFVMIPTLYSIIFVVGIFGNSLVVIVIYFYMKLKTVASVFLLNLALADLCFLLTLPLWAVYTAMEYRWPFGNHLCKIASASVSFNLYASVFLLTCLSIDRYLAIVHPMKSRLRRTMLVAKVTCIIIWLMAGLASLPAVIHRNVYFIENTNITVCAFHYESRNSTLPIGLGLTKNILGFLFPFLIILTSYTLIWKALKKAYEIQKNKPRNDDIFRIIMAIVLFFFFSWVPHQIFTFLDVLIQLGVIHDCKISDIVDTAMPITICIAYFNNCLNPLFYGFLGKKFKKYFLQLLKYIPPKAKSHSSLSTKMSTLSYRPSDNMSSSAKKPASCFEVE
T3 sequence (P29089 whole entry, looked up, one chain of several): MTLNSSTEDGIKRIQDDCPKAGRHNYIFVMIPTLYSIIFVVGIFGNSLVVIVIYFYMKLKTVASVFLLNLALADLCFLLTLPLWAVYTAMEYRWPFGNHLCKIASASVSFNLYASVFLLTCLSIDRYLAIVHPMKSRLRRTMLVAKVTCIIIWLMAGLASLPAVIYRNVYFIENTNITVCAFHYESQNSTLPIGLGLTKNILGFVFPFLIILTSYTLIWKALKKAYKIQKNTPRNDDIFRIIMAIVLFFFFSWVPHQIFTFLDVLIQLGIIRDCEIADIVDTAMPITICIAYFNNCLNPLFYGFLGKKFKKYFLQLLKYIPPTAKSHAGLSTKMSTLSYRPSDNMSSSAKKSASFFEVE

IC50 [2]: 0.27 nM
IC50 [4]: 3600 nM
Compound: CCCC(=O)NS(=O)(=O)c1ccccc1-c1ccc(Cn2c(CC)nc3c(C)cc(C)nc32)cc1
Duration [1]: >6 h
inhibition in vivo at 1 mg/kg [3]: 99%

IC50 [2]: 2.2 nM
IC50 [4]: > 10000 nM
Compound: CCc1nc2c(C)cc(C)nc2n1Cc1ccc(-c2ccccc2S(=O)(=O)NC(C)=O)cc1
Duration [1]: 3.5 h
inhibition in vivo at 1 mg/kg [3]: 100%

IC50 [4]: 50000 nM
Compound: CCCCc1nc(Cl)c(C(=O)O)n1Cc1ccc(-c2ccccc2-c2nn[nH]n2)cc1 [CARBOXYLIC ACID METABOLITE]

IC50 [2]: 0.68 nM
IC50 [4]: 2400 nM
Compound: CCc1nc2c(C)cc(C)nc2n1Cc1ccc(-c2ccccc2S(=O)(=O)NC(=O)C2CC2)cc1
inhibition in vivo at 0.3 mg/kg [5]: 99%
Duration [6]: >6 h
Duration [7]: >6 h
inhibition in vivo at 0.1 mg/kg [8]: 95%

Duration [9]: 4 h
IC50 [2]: 0.2 nM
Duration [21]: > 5 h
Duration [23]: > 5 h
IC50 [4]: 2900 nM
Compound: CCc1nc2c(C)cc(C)nc2n1Cc1ccc(-c2ccccc2S(=O)(=O)NC(=O)c2ccccc2)cc1
ED50 [10]: 0.036 mg/kg
Duration [11]: ~3 h
ED50 [12]: 0.1 mg/kg
Duration [13]: 6 h
Ratio [14]: 3
Ratio [15]: 2
inhibition in vivo at 1 mg/kg [16]: 99%
ED50 [17]: 0.014 mg/kg
Duration [18]: >6 h
Ratio [19]: 5
ED50 [20]: 0.017 mg/kg
Duration [7]: 6 h
ED50 [22]: 0.035 mg/kg
inhibition in vivo at 0.1 mg/kg [8]: 94%
inhibition in vivo at 0.1 mg/kg [24]: 64%

Compound: CCCCc1nc(Cl)c(CO)n1Cc1ccc(-c2ccccc2-c2nnn[nH]2)cc1 [LOSARTAN]
ED50 [25]: 0.28 mg/kg
ED50 [26]: 0.66 mg/kg

IC50 [4]: 50000 nM
Compound: CCc1nc2c(C)cc(C)nc2n1Cc1ccc(-c2ccccc2-c2nn[nH]n2)cc1 [L-158809]
ED50 [25]: 0.029 mg/kg
inhibition in vivo at 0.1 mg/kg [27]: 75%
Duration [7]: >6 h
Duration [28]: >6 h
inhibition in vivo at 0.1 mg/kg [8]: 85%
ED50 [26]: 0.023 mg/kg

IC50 [2]: 0.21 nM
IC50 [4]: 1800 nM
Compound: CCc1nc2c(C)cc(C)nc2n1Cc1ccc(-c2ccccc2S(=O)(=O)NC(=O)C(C)C)cc1
Duration [7]: 5 h
inhibition in vivo at 0.1 mg/kg [8]: 100%
